The first experiment is filed under the species Cavia porcellus. The experiment is described as follows: Percent change in heart rate measured in guinea pig at 10e-5 M concentration. The class given is functional. Summed up:
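Spontaneously beating right atria, with contractions recorded in parallel to give beating rate. Tissue equilibrated 1 h in Tyrode's, washed every 15 min. Drug was added to the bath cumulatively at 15 min intervals in geometrically increasing final concentrations. The chronotropic effect was read 10 min after each addition.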
Regarding `CS(=O)(=O)Nc1ccc(CCN(CCOc2ccc(NS(C)(=O)=O)cc2)Cc2ccc(Cl)cc2)cc1`, the “Delta HR” value is on record as -40.6%.

`CN(CCOc1ccc(NS(C)(=O)=O)cc1)CCc1ccc(NS(C)(=O)=O)cc1` [DOFETILIDE]: the “Delta HR” value is listed as -30%.

For the compound `C=CCN(CCOc1ccc(NS(C)(=O)=O)cc1)CCc1ccc(NS(C)(=O)=O)cc1`, the “Delta HR” value was -5.26%.

With `Cc1ccc(CN(CCc2ccc(N(S(C)(=O)=O)S(C)(=O)=O)cc2)Cc2ccccc2)cc1`, the “Delta HR” value was 16%.

In the case of `COc1ccc(CN(CCc2ccc(NS(C)(=O)=O)cc2)C(C)=O)cc1`, the “Delta HR” value is given as -18.2%.

Consider `CN(CCOc1cccc2ccccc12)CCc1ccc(N(S(C)(=O)=O)S(C)(=O)=O)cc1`, for which the “Delta HR” value is on record as -20.7%.

Consider `CN(CCc1ccc(NS(C)(=O)=O)cc1)Cc1ccc(Cl)cc1`, for which the “Delta HR” value was -14.5%.

On to `CS(=O)(=O)N(c1ccc(CCN(Cc2ccccc2)Cc2ccc3c(c2)OCO3)cc1)S(C)(=O)=O`, for which the “Delta HR” value is given as -18.3%.

On to `Cc1ccc(CN(C)CCc2ccc(N(S(C)(=O)=O)S(C)(=O)=O)cc2)cc1`, for which the “Delta HR” value is given as -15.4%.

Take `CS(=O)(=O)N(c1ccc(CCN(CCOc2cccc3ccccc23)Cc2ccccc2)cc1)S(C)(=O)=O`: the “Delta HR” value is -17.9%.

Regarding `CS(=O)(=O)Nc1ccc(CCN(CCOc2ccc(NS(C)(=O)=O)cc2)S(C)(=O)=O)cc1`, the “Delta HR” value is listed as -18.8%.

Turning to `CN(CCOc1cccc2ccccc12)CCc1ccc(NS(C)(=O)=O)cc1`, the “Delta HR” value is on record as -28.5%.

In the case of `COc1ccc(CN(CCc2ccc(NS(C)(=O)=O)cc2)Cc2ccc(Cl)cc2)cc1`, the “Delta HR” value was -9.09%.

Turning to `CS(=O)(=O)Nc1ccc(CCN(Cc2ccccc2)Cc2ccc(Cl)cc2)cc1`, the “Delta HR” value was 16%.

In the case of `CS(=O)(=O)Nc1ccc(CCN(Cc2ccccc2)Cc2ccccc2)cc1`, the “Delta HR” value is on record as -25%.

`CC(=O)N(CCOc1ccc(NS(C)(=O)=O)cc1)CCc1ccc(NS(C)(=O)=O)cc1`: the “Delta HR” value is -20.6%.

On to `COc1ccc(CN(CCOc2ccc(NS(C)(=O)=O)cc2)CCc2ccc(NS(C)(=O)=O)cc2)cc1`, for which the “Delta HR” value is reported as -25.8%.

Take `CN(CCc1ccc(NS(C)(=O)=O)cc1)C1CCCCC1`: the “Delta HR” value is -8%.

For another experiment, the species on record is Cavia porcellus. Put plainly: Percent change of force of constriction measured in guinea pig at 10e-5 M concentration; N means No effect. The class given is functional. Summed up:
(§1)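 Left atria under 10 mN preload, driven at 1 s⁻¹ by square-wave pulses at twice-threshold voltage. Isometric contractions were recorded via a strain gauge after a 1 h Tyrode's equilibration. Cumulative drug additions were made every 15 min, with final concentrations rising geometrically. The inotropic effect was determined 10 min after each addition.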
`C=CCN(CCOc1ccc(NS(C)(=O)=O)cc1)CCc1ccc(NS(C)(=O)=O)cc1`: the N entry was “No effect”.

As to `CN(CCOc1cccc2ccccc12)CCc1ccc(N(S(C)(=O)=O)S(C)(=O)=O)cc1`, the N result was “No effect”.

In the case of `CS(=O)(=O)Nc1ccc(CCN(Cc2ccccc2)Cc2ccccc2)cc1`, the N entry is “No effect”.

For the next experiment, the species on record is Cavia porcellus. The experiment is described as follows: Effective concentration for delaying effective refractory period (ERP) 10 ms in guinea pig. The class given is functional. In a few lines: (§2)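 Isolated atria, left atria preloaded 10 mN and paced at 1 s⁻¹ with square-wave pulses at twice-threshold voltage. ERP was measured by paired electrical stimulation after a 1 h Tyrode's equilibration with washouts every 15 min. Drug was added cumulatively at 15 min intervals, with final concentrations rising geometrically. ERP was read 10 min after each addition.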
Take `CS(=O)(=O)Nc1ccc(CCN(CCOc2ccc(NS(C)(=O)=O)cc2)Cc2ccc(Cl)cc2)cc1`: the C was 0.037 µM.

As for `CN(CCOc1ccc(NS(C)(=O)=O)cc1)CCc1ccc(NS(C)(=O)=O)cc1` [DOFETILIDE], the C is 0.011 µM.

For the compound `C=CCN(CCOc1ccc(NS(C)(=O)=O)cc1)CCc1ccc(NS(C)(=O)=O)cc1`, the C came out at 0.267 µM.

As for `Cc1ccc(CN(CCc2ccc(N(S(C)(=O)=O)S(C)(=O)=O)cc2)Cc2ccccc2)cc1`, the C worked out at 0.62 µM.

The compound `CN(CCOc1cccc2ccccc12)CCc1ccc(N(S(C)(=O)=O)S(C)(=O)=O)cc1` gave a C of 0.203 µM.

Compound `CN(CCc1ccc(NS(C)(=O)=O)cc1)Cc1ccc(Cl)cc1` registered a C of 2.24 µM.

`CS(=O)(=O)N(c1ccc(CCN(Cc2ccccc2)Cc2ccc3c(c2)OCO3)cc1)S(C)(=O)=O` came in with a C of 0.38 µM.

With `Cc1ccc(CN(C)CCc2ccc(N(S(C)(=O)=O)S(C)(=O)=O)cc2)cc1`, the C was found to be 0.953 µM.

In turn, `CN(CCOc1cccc2ccccc12)CCc1ccc(NS(C)(=O)=O)cc1` came in with a C of 0.293 µM.

`COc1ccc(CN(CCc2ccc(NS(C)(=O)=O)cc2)Cc2ccc(Cl)cc2)cc1` displayed a C of 0.068 µM.

With `CS(=O)(=O)Nc1ccc(CCN(Cc2ccccc2)Cc2ccc(Cl)cc2)cc1`, the C came to 1.05 µM.

Consider `CS(=O)(=O)Nc1ccc(CCN(Cc2ccccc2)Cc2ccccc2)cc1`, for which the C came to 0.27 µM.

Turning to `CC(=O)N(CCOc1ccc(NS(C)(=O)=O)cc1)CCc1ccc(NS(C)(=O)=O)cc1`, the C was found to be 0.021 µM.

Regarding `COc1ccc(CN(CCOc2ccc(NS(C)(=O)=O)cc2)CCc2ccc(NS(C)(=O)=O)cc2)cc1`, the C worked out at 0.21 µM.

`CN(CCc1ccc(NS(C)(=O)=O)cc1)C1CCCCC1` came in with a C of 4.79 µM.

Another experiment is filed under the species Cavia porcellus. The experiment is described as follows: (§3) Percent change for delaying effective refractory period (ERP) in guinea pig at 10e-5 M concentration. The class given is functional. In a few lines:
as §2
As for `CS(=O)(=O)Nc1ccc(CCN(CCOc2ccc(NS(C)(=O)=O)cc2)Cc2ccc(Cl)cc2)cc1`, the “Delta ERP” value is recorded as 9.29%.

`CN(CCOc1ccc(NS(C)(=O)=O)cc1)CCc1ccc(NS(C)(=O)=O)cc1` [DOFETILIDE]: the “Delta ERP” value is listed as 24%.

As for `C=CCN(CCOc1ccc(NS(C)(=O)=O)cc1)CCc1ccc(NS(C)(=O)=O)cc1`, the “Delta ERP” value worked out at 12.4%.

As to `Cc1ccc(CN(CCc2ccc(N(S(C)(=O)=O)S(C)(=O)=O)cc2)Cc2ccccc2)cc1`, the “Delta ERP” value worked out at 5.71%.

With `CN(CCOc1cccc2ccccc12)CCc1ccc(N(S(C)(=O)=O)S(C)(=O)=O)cc1`, the “Delta ERP” value turned out to be 12%.

As for `CN(CCc1ccc(NS(C)(=O)=O)cc1)Cc1ccc(Cl)cc1`, the “Delta ERP” value came out at 7.06%.

Consider `CS(=O)(=O)N(c1ccc(CCN(Cc2ccccc2)Cc2ccc3c(c2)OCO3)cc1)S(C)(=O)=O`, for which the “Delta ERP” value is recorded as 9.46%.

As to `Cc1ccc(CN(C)CCc2ccc(N(S(C)(=O)=O)S(C)(=O)=O)cc2)cc1`, the “Delta ERP” value is 12.6%.

As for `CN(CCOc1cccc2ccccc12)CCc1ccc(NS(C)(=O)=O)cc1`, the “Delta ERP” value was 20.2%.

Turning to `COc1ccc(CN(CCc2ccc(NS(C)(=O)=O)cc2)Cc2ccc(Cl)cc2)cc1`, the “Delta ERP” value was found to be 19.3%.

In the case of `CS(=O)(=O)Nc1ccc(CCN(Cc2ccccc2)Cc2ccc(Cl)cc2)cc1`, the “Delta ERP” value was 14.5%.

On to `CS(=O)(=O)Nc1ccc(CCN(Cc2ccccc2)Cc2ccccc2)cc1`, for which the “Delta ERP” value came to 16.1%.

Take `CC(=O)N(CCOc1ccc(NS(C)(=O)=O)cc1)CCc1ccc(NS(C)(=O)=O)cc1`: the “Delta ERP” value stood at 16.9%.

For the compound `COc1ccc(CN(CCOc2ccc(NS(C)(=O)=O)cc2)CCc2ccc(NS(C)(=O)=O)cc2)cc1`, the “Delta ERP” value was 12.1%.

Consider `CN(CCc1ccc(NS(C)(=O)=O)cc1)C1CCCCC1`, for which the “Delta ERP” value came to 6.45%.

The species named for another experiment is Cavia porcellus. The experiment is described as §3. The class given is functional, organism-based. Summed up: as §2
As to `CS(=O)(=O)Nc1ccc(CCN(CCOc2ccc(NS(C)(=O)=O)cc2)S(C)(=O)=O)cc1`, the N result is “No effect at 10E-5 M”.

For the next experiment, the species on record is Cavia porcellus. Put plainly: Effective concentration for delaying effective refractory period (ERP) 10 ms in guinea pig; N means No effect at 10E-5 M. The class given is functional. Summed up: as §2
With `COc1ccc(CN(CCc2ccc(NS(C)(=O)=O)cc2)C(C)=O)cc1`, the N result was “No effect”.

`CS(=O)(=O)Nc1ccc(CCN(CCOc2ccc(NS(C)(=O)=O)cc2)S(C)(=O)=O)cc1`: the N entry is “No effect at 10E-5 M”.

The next experiment is filed under the species Cavia porcellus. The experiment is described as follows: No effect was observed for ERP at 10x (10e-5) M concentration; N means No effect at 10E-5 M. The class given is functional. In a few lines:
as §2
Turning to `CS(=O)(=O)N(c1ccc(CCN(CCOc2cccc3ccccc23)Cc2ccccc2)cc1)S(C)(=O)=O`, the N entry was “No effect”.

The species named for the next experiment is Cavia porcellus. The experiment is described as follows: Percent change of force of constriction measured in guinea pig at 10e-5 M concentration. The class given is functional. In a few lines: as §1
For the compound `CS(=O)(=O)Nc1ccc(CCN(CCOc2ccc(NS(C)(=O)=O)cc2)Cc2ccc(Cl)cc2)cc1`, the “Delta FC” value came to 20%.

For `CN(CCOc1ccc(NS(C)(=O)=O)cc1)CCc1ccc(NS(C)(=O)=O)cc1` [DOFETILIDE], the “Delta FC” value stood at 17.1%.

For `Cc1ccc(CN(CCc2ccc(N(S(C)(=O)=O)S(C)(=O)=O)cc2)Cc2ccccc2)cc1`, the “Delta FC” value stood at 25%.

For `COc1ccc(CN(CCc2ccc(NS(C)(=O)=O)cc2)C(C)=O)cc1`, the “Delta FC” value was 14.3%.

In the case of `CN(CCc1ccc(NS(C)(=O)=O)cc1)Cc1ccc(Cl)cc1`, the “Delta FC” value is reported as 8.33%.

On to `CS(=O)(=O)N(c1ccc(CCN(Cc2ccccc2)Cc2ccc3c(c2)OCO3)cc1)S(C)(=O)=O`, for which the “Delta FC” value is on record as -20%.

Regarding `Cc1ccc(CN(C)CCc2ccc(N(S(C)(=O)=O)S(C)(=O)=O)cc2)cc1`, the “Delta FC” value is -11.8%.

`CS(=O)(=O)N(c1ccc(CCN(CCOc2cccc3ccccc23)Cc2ccccc2)cc1)S(C)(=O)=O`: the “Delta FC” value is 25%.

For the compound `CS(=O)(=O)Nc1ccc(CCN(CCOc2ccc(NS(C)(=O)=O)cc2)S(C)(=O)=O)cc1`, the “Delta FC” value was determined as 16.7%.

Regarding `CN(CCOc1cccc2ccccc12)CCc1ccc(NS(C)(=O)=O)cc1`, the “Delta FC” value stood at 20.3%.

Consider `COc1ccc(CN(CCc2ccc(NS(C)(=O)=O)cc2)Cc2ccc(Cl)cc2)cc1`, for which the “Delta FC” value came out at 15%.

Regarding `CS(=O)(=O)Nc1ccc(CCN(Cc2ccccc2)Cc2ccc(Cl)cc2)cc1`, the “Delta FC” value was determined as 25%.

Regarding `CC(=O)N(CCOc1ccc(NS(C)(=O)=O)cc1)CCc1ccc(NS(C)(=O)=O)cc1`, the “Delta FC” value stood at 17.5%.

With `COc1ccc(CN(CCOc2ccc(NS(C)(=O)=O)cc2)CCc2ccc(NS(C)(=O)=O)cc2)cc1`, the “Delta FC” value worked out at 14.3%.

Take `CN(CCc1ccc(NS(C)(=O)=O)cc1)C1CCCCC1`: the “Delta FC” value is recorded as 8.33%.

For a further experiment, the species on record is Cavia porcellus. The experiment is described as follows: Percent change for delaying effective refractory period (ERP) in guinea pig at 10e-5 M concentration; N means No effect. The class given is functional. In a few lines:
as §2
Regarding `COc1ccc(CN(CCc2ccc(NS(C)(=O)=O)cc2)C(C)=O)cc1`, the N entry was “No effect”.

Take `CS(=O)(=O)N(c1ccc(CCN(CCOc2cccc3ccccc23)Cc2ccccc2)cc1)S(C)(=O)=O`: the N result was “No effect”.

Source of the values: ChEMBL document CHEMBL1135495, “New p-methylsulfonamido phenylethylamine analogues as class III antiarrhythmic agents: design, synthesis, biological assay, and 3D-QSAR analysis” (2002).
